# MsrA inh: inhibitors of bovine MsrA. AID 651718. purified bovine MsrA, absorbance read-out. inhibition, % at 15.5 µM. hit rate 0.75% among 360,000; in the data active = inhibition above about 4.5%;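 note: 0% = vehicle wells with enzyme and 100% = reference inhibitor wells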
# AI-2 QS mod: modulators of Vibrio harveyi AI-2 quorum sensing system; Vibrio harveyi JMH597 AI-2 luminescence/OD600 ratio, 9 h; active compounds read low; strain lacks LuxN and CqsS sensors; 0 = neutral-control median; activity change, % at 7.5 µM; hit rate 0.4% among 300,000; in the data active = activity change below about -75%, passing the limit was not always enough;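 note: luminescence divided by OD600 gain over 9 h not by final OD600 alone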
# AHR act: activates the human aryl hydrocarbon receptor | activation, % at 5 µM | AHR-responsive luciferase reporter cells, luminescence | P35869 | AID 2796 | hit rate 2.5% among 320,000; in the data active = activation above about 47%;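 note: 0% = vehicle wells and 100% = reference agonist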
# MsrA act: activates bovine MsrA enzyme; purified bovine MsrA, absorbance read-out; activation, % at 10.6 µM; hit rate 0.3% among 360,000; in the data active = activation above about 7.5%;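 note: 0% = vehicle and 100% = reference activator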
# HTR2A ag: agonists of mouse serotonin 5-HT2A receptor (HTR2A). P35363. CHO-K1 mHTR2A beta-arrestin complementation, luminescence; percent of 30 µM serotonin response. activation, % at 7.6 µM. hit rate 0.66% among 360,000;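 active = activation above a run cutoff, the mean activation of all tested compounds plus 3 SD, cut at about 14% in these data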;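 note: 0% = plate median of compound wells and 100% = 30 µM serotonin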
# Target sequence (P35363 whole entry, looked up): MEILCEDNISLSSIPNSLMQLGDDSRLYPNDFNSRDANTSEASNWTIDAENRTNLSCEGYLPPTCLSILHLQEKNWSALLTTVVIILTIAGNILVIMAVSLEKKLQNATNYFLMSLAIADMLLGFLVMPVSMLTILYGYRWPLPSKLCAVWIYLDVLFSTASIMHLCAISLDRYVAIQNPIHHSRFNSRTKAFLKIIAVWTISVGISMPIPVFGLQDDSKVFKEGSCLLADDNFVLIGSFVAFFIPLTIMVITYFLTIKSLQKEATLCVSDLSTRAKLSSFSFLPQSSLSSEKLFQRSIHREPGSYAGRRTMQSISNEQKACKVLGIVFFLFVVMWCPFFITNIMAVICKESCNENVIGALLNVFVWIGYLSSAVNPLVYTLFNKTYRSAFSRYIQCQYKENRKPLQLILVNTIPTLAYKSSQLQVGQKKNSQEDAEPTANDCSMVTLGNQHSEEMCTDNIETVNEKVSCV
# Tb MetRS inh: Trypanosoma brucei MetRS inhibition; AID 624268; purified T. brucei MetRS, ATP depletion, Kinase-Glo luminescence; hit rate 0.4% among 360,000; inhibition, % at 11.9 µM;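 active = inhibition above a per-plate cutoff of the control wells' mean inhibition plus 3 SD, cut at about 5.5% in these data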;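 note: 0% = DMSO wells median and 100% = median of wells with control inhibitor compound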
#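 Test system – parasite MetRS enzyme · Reagent – substrates ATP, L-methionine and bulk Escherichia coli tRNA · Doses – 11.9 µM compound single dose, 0.9% DMSO · Times – 15 min enzyme-compound preincubation, 2 h reaction, 10 min detection, 25 °C · Signal – Kinase-Glo luminescence, ATP depletion format · Controls – DMSO-only wells as low control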
# Active calls of the source: *; . = no result given. In the library only some 4.4% were active in any assay of this set; here they are far more common.
SMILES,MsrA inh,AI-2 QS mod,AHR act,MsrA act,HTR2A ag,Tb MetRS inh
CC1Cc2c([nH]c3ccccc23)C2c3ccccc3CN12 (stereo not drawn),-1.1,-8.1,56.7*,-0.2,8.1,0.1
C[C@H](CO)N1C[C@H](C)[C@H](CN(C)Cc2cccc(F)c2)Oc2ncc(C3=CCCC3)cc2C1=O,0.3,.,.,.,.,.
O=C(NCCSCc1ccco1)Nc1cccc(Cl)c1,0.0,-2.9,3.2,-2.0,-6.8,0.8
CCn1c2ccccc2c2cc(NC(=O)CSc3nnc(-c4cccc(F)c4)o3)ccc21,1.3,6.6,59.0*,0.5,-4.6,-0.6
Cc1c(N=Cc2nc3ccccc3n2C)c(=O)n(-c2ccccc2)n1C,5.1*,21.7,16.3,-5.9,-2.4,-0.8
COc1cc(F)ccc1-c1cc(C(=O)Nc2ccc(NC(C)=O)cc2)[nH]n1,1.3,.,.,-1.3,0.7,-0.2
Cc1ccc(-c2nc(C#N)c(NCC3CCCO3)o2)cc1 (stereo not drawn),3.1,12.5,62.9*,-1.1,-3.3,0.0
CCOc1ccc(C(=O)Nc2cccc3cccnc23)cc1,-0.6,18.9,51.8*,-3.7,2.2,-0.1
COc1ccccc1Cc1c(-c2ccc(F)cc2)nc2c3ccccc3ccn12,1.0,.,.,.,.,.
CC(C)c1ccc(NC(=O)Nc2cc3sccc3n2C)cc1,-0.3,37.4,47.7*,-3.0,-0.7,0.1
Cc1cc(NC(=O)CSc2nc3cc(Cl)ccc3s2)no1,-1.6,17.4,2.2,-9.4,1.4,-0.8
CCOc1ccc(NC(=S)NCCCn2ccnc2)cc1,0.7,7.2,1.1,-1.6,1.4,-0.3
Cc1ccc(-c2nc3c4ccccc4ccn3c2Cc2cccc(F)c2)cc1,0.6,.,.,.,.,.
COc1ccc(-c2nc(C#N)c(NCC3CCCO3)o2)cc1 (stereo not drawn),1.4,3.2,27.8,-2.1,2.2,-0.4
CC1CCCC(C)N1C(=O)COC(=O)c1cc(F)c(F)cc1Cl (stereo not drawn),-0.2,.,-0.1,0.7,3.8,-0.1
Cc1cccc(NC(=S)NNc2cccc(Cl)c2)c1,1.0,6.0,53.1*,-4.0,-1.2,-0.4
CN1NC(=O)c2ccccc2NC1=S,-0.2,.,.,.,.,.
CN(C)c1cc(-c2ccc(Cl)cc2)oc(=O)c1Cl,0.6,20.2,56.2*,-4.4,0.7,-0.3
CCN1CCN(S(=O)(=O)Cc2ccccc2Cl)CC1,-0.8,11.2,-2.7,-2.8,0.7,-0.6
CC1CCc2c(sc3ncnc(NCCCOC(C)C)c23)C1 (stereo not drawn),1.0,0.8,61.1*,-3.6,-2.7,-0.4
CCn1c2ccccc2c2cc(NC(=O)COC(=O)c3ccccc3O)ccc21,0.9,23.0,34.4,-1.6,3.2,-0.2
CCc1ccc(CN2CCCC(C(=O)N3CCCCC3)C2)cc1 (stereo not drawn),1.0,8.9,0.8,-7.4,-3.0,-1.1
O=C(CSc1nc2c(c(=O)[nH]1)CCC2)Nc1cccc(F)c1,-0.7,22.7,1.1,-1.2,3.1,0.5
COC(=O)c1ccc(COc2ncnc3c(Cl)cc(Cl)cc23)o1,0.2,-78.6*,12.8,-1.6,-3.9,0.5
Cc1cccc2cc(-c3nc4c(C)cccn4c3NCc3ccco3)c(=O)[nH]c12,1.6,29.8,27.7,-1.9,4.3,-0.5
SMILES,MsrA inh,AI-2 QS mod,AHR act,MsrA act,HTR2A ag,Tb MetRS inh
Cc1ccc(NCC(=O)N=Nc2c(O)[nH]c3ccc([N+](=O)[O-])cc23)cc1,2.4,1.5,124.5*,.,.,.
Cc1ccc(-c2nc3ccc(Br)cn3c2CC(C)(C)C)cc1,-1.2,.,.,-0.9,-0.6,-0.7
O=C1C2C3C=CC(C3)C2C(=O)N1c1ccc(-c2nc(-c3ccccc3)nc3ccccc23)cc1 (stereo not drawn),-0.8,.,.,.,.,.
CCCCn1c(NCc2ccccc2O)nc2ccccc21,-0.4,20.4,-0.5,-0.9,-4.0,3.1
O=C(Nc1ccc2c(c1)OCO2)c1cccc(Cl)c1,1.8,5.8,48.6*,-3.4,-6.4,0.3
CCn1c(NCc2c[nH]c3ccccc23)nc2ccccc21,0.6,43.8,48.4*,-8.6,3.0,1.2
